Rows were chosen to be rich in hits. Some 2.9% of all compounds tested hit in one or more screens of this group.
proKLK7 act: proKLK7 (human) activation, primary screen; purified proKLK7, EDANS-DABCYL substrate fluorescence; 100% is mature enzyme control, 0% vehicle; activation, % at 7 µM; 370,000 compounds, 0.9% hits; P49862;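 active = activation above the mean of all tested compounds plus 3 SD, computed per campaign excluding outliers beyond control limits, cut at about 13% in these data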
AI-2 QS modul: modulates the Vibrio harveyi AI-2 quorum sensing system | activity change, % at 7.5 µM | 300,000 compounds, 0.4% hits | AID 2094 | Vibrio harveyi JMH597 AI-2 luminescence/OD600 ratio, 9 h; active compounds read low; strain lacks LuxN and CqsS sensors; 0 = neutral-control median; in the data active = activity change below about -75%, passing the limit was not always enough;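 also: luminescence divided by OD600 gain over 9 h not by final OD600 alone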
RanGTP-Impb inh: inhibitors of RanGTP-importin-beta interaction, primary screen, biochemical, FRET, CFP-Ran, YFP-importin-beta, homogeneous | cell-free CFP-Ran/YFP-importin-beta FRET ratio | inhibition, % (no concentration beside the values) | 300,000 compounds, 1.1% hits | AID 2216;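 active = more than half of the replicate wells show a fall in the fluorescence ratio signal beyond about 16%, limit read from the data, passing the limit was not always enough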
Runt-SMMHC FRET: inhibitors of human RUNX1 Runt domain binding to CBFb-SMMHC; inhibition, % at 20 µM; 220,000 compounds, 0.74% hits; Q01196+Q13951; Cerulean-Runt/Venus-CBFb-SMMHC FRET ratio 530/480, 1 h;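 active = mean inhibition across duplicate retests at 20 µM reaching about 50%, limit read from the data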;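 also: inhibitors lower the FRET ratio by blocking Runt binding to CBFb-SMMHC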
Wee1 stabilizer: blocks degradation of human Wee1 kinase | P30291 | HeLa Luc-Wee1K328M stability, luciferase luminescence; 100% = proteasome inhibitor MG132 effect | reporter increase, % at 5 µM | 220,000 compounds, 1.2% hits | AID 1321;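 active = activation above the mean of all tested compounds plus 3 SD, set per screening run, cut at about 8.8% in these data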;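 also: cells exposed to compound for 20 h before luminescence read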
Target sequence (P30291 whole entry K328M): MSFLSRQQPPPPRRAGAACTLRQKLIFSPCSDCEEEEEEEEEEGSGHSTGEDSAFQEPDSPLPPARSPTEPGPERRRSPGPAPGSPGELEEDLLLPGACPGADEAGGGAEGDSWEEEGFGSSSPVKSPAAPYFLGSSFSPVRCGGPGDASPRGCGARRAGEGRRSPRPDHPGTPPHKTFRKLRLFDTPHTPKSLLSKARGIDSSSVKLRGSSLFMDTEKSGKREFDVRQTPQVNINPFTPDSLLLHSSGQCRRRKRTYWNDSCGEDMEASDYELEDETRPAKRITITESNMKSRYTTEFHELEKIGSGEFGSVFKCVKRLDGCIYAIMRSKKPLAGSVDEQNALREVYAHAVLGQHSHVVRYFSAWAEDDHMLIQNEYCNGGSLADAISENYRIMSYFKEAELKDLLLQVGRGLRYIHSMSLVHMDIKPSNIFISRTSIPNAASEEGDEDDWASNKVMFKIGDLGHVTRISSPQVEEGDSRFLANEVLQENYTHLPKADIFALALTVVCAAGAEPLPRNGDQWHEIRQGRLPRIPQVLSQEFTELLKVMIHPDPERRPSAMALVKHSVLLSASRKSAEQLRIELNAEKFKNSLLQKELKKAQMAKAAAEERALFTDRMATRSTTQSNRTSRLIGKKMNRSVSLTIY
Runt-CBFb FRET: Runt domain-CBFb interaction inhibition; inhibition, % at 20 µM; Cerulean-Runt/Venus-CBFb FRET ratio 530/480, 1 h; 220,000 compounds, 0.46% hits; AID 1496; Q01196+Q13951;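 active = inhibition over about 50% at 20 µM in the single-dose screen, limit read from the data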
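Schedule: protein complex preformed 1 h, compound exposure 1 h, room temperature, dark; test system: Cerulean-labeled Runt domain protein; amount: 100 nM per protein; buffer or medium: Tris 50 mM pH 7.5, KCl, K2SO4, 0.01% BSA; read-out: loss of energy transfer signal; detection: FRET fluorescence; controls: 5 µM unlabeled CBFb as full-inhibition high control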
proKLK7 act conf: confirmation of human kallikrein-7 zymogen activators; shares compounds with proKLK7 act; purified proKLK7, EDANS-DABCYL substrate fluorescence; scaled: vehicle 0, mature enzyme 100; activation, % at 7 µM; 3,200 compounds, 68% hits; AID 686949;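 active = activation, as change over the incubation, above the mean of all tested compounds plus 3 SD, cut at about 13% in these data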
EDANS interfere: fluorescence interference counter-screen for KLK7 activators. shares compounds with proKLK7 act. AID 686952. activation, % at 7 µM. EDANS-DABCYL substrate fluorescence interference, no enzyme, 4 h; solvent 0%, active enzyme control 100%. 3,200 compounds, 80% hits;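 active = activation above the all-compound mean plus 3 SD, ignoring values outside control-based bounds, cut at about 4.8% in these data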;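 also: value is the 4 h activation minus the activation read at time zero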
Numbers stand for hits.

COc1ccc(-n2nc3ccc(N)cc3n2)cc1Cl was read as proKLK7 act 53, RanGTP-Impb inh inactive, proKLK7 act conf 75 and EDANS interfere 75.
`c1cc(-c2ccc(N3CCOCC3)cc2)n2cnnc2c1` gave proKLK7 act 67, proKLK7 act conf 69 and EDANS interfere 67.
For S=C(NCc1cccnc1)Nc1cccc2ccccc12 the results were proKLK7 act inactive, AI-2 QS modul inactive, RanGTP-Impb inh inactive, Runt-SMMHC FRET inactive, Wee1 stabilizer inactive and Runt-CBFb FRET inactive.
`CCOC(=O)c1cnc2cc3c(cn2c1=O)CCCC3` gave proKLK7 act 13, AI-2 QS modul inactive, RanGTP-Impb inh inactive, Runt-SMMHC FRET inactive, Wee1 stabilizer inactive, Runt-CBFb FRET inactive, proKLK7 act conf inactive and EDANS interfere 10.
Screening COc1ccc(CCNC(=O)Nc2ccc3c(c2)c(=O)n(C)n3Cc2ccc(F)cc2)cc1OC returned proKLK7 act inactive.
Screening O=C1C[C@H](NC(=O)OCc2ccccc2)CO1 returned proKLK7 act inactive.
For COc1cc2oc3cc(C)oc(=O)c3c2cc1OC the results were proKLK7 act 35, AI-2 QS modul inactive, RanGTP-Impb inh inactive, Runt-SMMHC FRET inactive, Wee1 stabilizer inactive, Runt-CBFb FRET inactive, proKLK7 act conf 60 and EDANS interfere 73.
`O=C(Nc1ccccc1)c1ccccc1N=Cc1cccc(O)c1` gave proKLK7 act 32, AI-2 QS modul inactive, RanGTP-Impb inh inactive, Runt-SMMHC FRET inactive, Wee1 stabilizer inactive, Runt-CBFb FRET inactive, proKLK7 act conf 15 and EDANS interfere 17.
For O=c1/c(=C/c2ccccn2)sc2n1CN(c1ccccc1)CN=2 the results were proKLK7 act inactive, AI-2 QS modul inactive, RanGTP-Impb inh inactive, Runt-SMMHC FRET inactive, Wee1 stabilizer inactive and Runt-CBFb FRET inactive.
Screening COc1cc(C2Nc3ccccc3C(=O)N2c2ccccc2OC)ccc1O (configuration not stated) returned proKLK7 act 13, AI-2 QS modul inactive, RanGTP-Impb inh inactive, Runt-SMMHC FRET inactive, Wee1 stabilizer inactive, Runt-CBFb FRET inactive, proKLK7 act conf 15 and EDANS interfere 17.
CCOC(=O)c1sc(=S)n(CC)c1N was read as proKLK7 act inactive, AI-2 QS modul inactive, RanGTP-Impb inh inactive, Runt-SMMHC FRET inactive, Wee1 stabilizer inactive and Runt-CBFb FRET inactive.
`COc1ccc(-c2c(C)n([O-])c3c([n+]2=O)CCCC3)cc1` gave proKLK7 act inactive, AI-2 QS modul inactive, RanGTP-Impb inh inactive, Runt-SMMHC FRET inactive, Wee1 stabilizer inactive and Runt-CBFb FRET inactive.
COc1ccc(N(CC(=O)N2CCN(C)CC2)S(=O)(=O)c2cc(C)ccc2OC)cc1Cl was read as proKLK7 act inactive, AI-2 QS modul inactive and RanGTP-Impb inh inactive.
For CC1C2=C(CCCC2=O)N(c2cccc3ccccc23)C2=C1C(=O)CCC2 the results were Wee1 stabilizer inactive.
COc1ccccc1C(=O)NCC1(c2ccccc2)CCCC1 was read as proKLK7 act inactive, AI-2 QS modul inactive, RanGTP-Impb inh inactive, Runt-SMMHC FRET inactive, Wee1 stabilizer inactive and Runt-CBFb FRET inactive.
For Cc1ccc(N=Cc2c(O)c3ccccc3n(C)c2=O)cc1 the results were proKLK7 act 29, AI-2 QS modul inactive, RanGTP-Impb inh inactive, proKLK7 act conf inactive and EDANS interfere inactive.
`Cc1ccc(NC(=O)c2cncc(Br)c2)nc1` gave proKLK7 act inactive, AI-2 QS modul inactive and RanGTP-Impb inh inactive.
For O=C(CCCOc1ccc(Cl)cc1Cl)N/N=C/c1cccc([N+](=O)[O-])c1 the results were proKLK7 act inactive, AI-2 QS modul inactive, RanGTP-Impb inh inactive, Runt-SMMHC FRET inactive, Wee1 stabilizer inactive and Runt-CBFb FRET inactive.
